Experimental data published in ChEMBL document CHEMBL1833867, “Conformationally constrained analogs of BAY 59-3074 as novel cannabinoid receptor ligands” (Bioorg Med Chem Lett, 2011).

Tests used:
[1] = Selectivity ratio of Ki for rat cannabinoid CB1 receptor to Ki for human cannabinoid CB2 receptor
Cannabinoid receptor 2 [2] = molecular target: Cannabinoid receptor 2 (Mus musculus, UniProt P47936); assay: Displacement of [3H]CP55940 from mouse cannabinoid CB2 receptor
Cannabinoid receptor 2 [3] = molecular target: Cannabinoid receptor 2 (Homo sapiens, UniProt P34972); assay: Displacement of [3H]CP55940 from human cannabinoid CB2 receptor
Cannabinoid receptor 2 (Homo sapiens, UniProt P34972), sequence (P34972 whole entry): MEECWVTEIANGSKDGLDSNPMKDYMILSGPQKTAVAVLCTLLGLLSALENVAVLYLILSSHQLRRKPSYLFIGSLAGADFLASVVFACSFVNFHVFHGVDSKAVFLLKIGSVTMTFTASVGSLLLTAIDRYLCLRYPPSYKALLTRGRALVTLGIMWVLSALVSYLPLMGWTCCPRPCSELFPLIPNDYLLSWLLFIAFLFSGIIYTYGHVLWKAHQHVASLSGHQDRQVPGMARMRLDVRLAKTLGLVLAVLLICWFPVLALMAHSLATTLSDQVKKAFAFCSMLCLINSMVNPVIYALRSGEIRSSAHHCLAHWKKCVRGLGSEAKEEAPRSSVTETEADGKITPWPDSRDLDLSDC

Cannabinoid receptor 1 = Cannabinoid receptor 1 (Rattus norvegicus, UniProt P20272); assay: Displacement of [3H]CP55940 from rat cannabinoid CB1 receptor
Cannabinoid receptor 1, sequence (P20272 whole entry): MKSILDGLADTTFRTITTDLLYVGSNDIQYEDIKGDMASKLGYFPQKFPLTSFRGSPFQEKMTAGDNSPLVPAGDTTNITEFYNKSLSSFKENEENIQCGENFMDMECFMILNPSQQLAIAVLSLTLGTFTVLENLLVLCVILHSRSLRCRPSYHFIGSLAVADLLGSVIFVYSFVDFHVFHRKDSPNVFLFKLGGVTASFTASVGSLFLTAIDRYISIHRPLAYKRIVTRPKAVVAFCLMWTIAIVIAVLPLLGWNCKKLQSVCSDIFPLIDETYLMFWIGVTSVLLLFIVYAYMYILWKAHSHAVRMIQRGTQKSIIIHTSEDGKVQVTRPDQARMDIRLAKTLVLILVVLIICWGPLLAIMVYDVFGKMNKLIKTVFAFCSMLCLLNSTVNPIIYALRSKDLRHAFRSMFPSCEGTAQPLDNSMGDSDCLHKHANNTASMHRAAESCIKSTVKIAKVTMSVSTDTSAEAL

[4] = Binding affinity to CB receptor in rat brain membranes; assay type: cell membranes
Procedure, shortened: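 Radioligand competition binding at rat CB1, displacing [3H]CP55,940.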

Cannabinoid receptor 2 (Mus musculus, UniProt P47936), sequence (P47936 whole entry): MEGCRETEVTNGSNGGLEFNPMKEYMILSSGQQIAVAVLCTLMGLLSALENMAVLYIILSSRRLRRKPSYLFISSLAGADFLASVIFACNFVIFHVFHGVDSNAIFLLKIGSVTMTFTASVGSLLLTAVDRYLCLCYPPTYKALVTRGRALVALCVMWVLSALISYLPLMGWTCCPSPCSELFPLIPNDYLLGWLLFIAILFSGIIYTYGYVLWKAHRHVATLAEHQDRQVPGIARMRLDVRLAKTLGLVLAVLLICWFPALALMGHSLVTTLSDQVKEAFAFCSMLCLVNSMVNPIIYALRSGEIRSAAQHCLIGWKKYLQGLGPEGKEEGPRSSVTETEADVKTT

N#Cc1c(Oc2cccc(OS(=O)(=O)CCCC(F)(F)F)c2)cccc1C(F)(F)F
Ratio Ki [1]: 1.21

N#Cc1c(C(F)(F)F)ccc2c1oc1c(OS(=O)(=O)CCCC(F)(F)F)cccc12
Ki (Cannabinoid receptor 2 [2]): 0.41 µM | Ki (Cannabinoid receptor 2 [3]): 0.253 µM | Ratio Ki [1]: 9 | Ki (Cannabinoid receptor 1): 2.28 µM

N#Cc1c(C(F)(F)F)ccc2c1oc1cccc(OS(=O)(=O)CCCC(F)(F)F)c12
Ki (Cannabinoid receptor 2 [2]): 0.676 µM | Ki (Cannabinoid receptor 2 [3]): 1.81 µM | Ratio Ki [1]: 1.05 | Ki (Cannabinoid receptor 1): 1.9 µM

N#Cc1c(C(F)(F)F)ccc2c1Oc1c(cccc1OS(=O)(=O)CCCC(F)(F)F)C2
Ki (Cannabinoid receptor 2 [2]): 1.13 µM | Ki (Cannabinoid receptor 2 [3]): 1.16 µM | Ratio Ki [1]: 12.4 | Ki (Cannabinoid receptor 1): 14.4 µM

O=S(=O)(CCCC(F)(F)F)Oc1cccc(Oc2cccc3c2C[C@H](CO)C3)c1
Ki [4]: 0.00046 µM

N#Cc1c(C(F)(F)F)ccc2c1oc1cc(OS(=O)(=O)CCCC(F)(F)F)ccc12
Ki (Cannabinoid receptor 2 [2]): 0.339 µM | Ki (Cannabinoid receptor 2 [3]): 0.317 µM | Ratio Ki [1]: 3.35 | Ki (Cannabinoid receptor 1): 1.06 µM

N#Cc1c(C(F)(F)F)ccc2c1oc1ccc(OS(=O)(=O)CCCC(F)(F)F)cc12
Ki (Cannabinoid receptor 2 [2]): 1.71 µM | Ki (Cannabinoid receptor 2 [3]): 3.29 µM | Ratio Ki [1]: 0.76 | Ki (Cannabinoid receptor 1): 2.53 µM
